Test results published in ChEMBL document CHEMBL2034893, “Selective inhibition of human type-5 17β-hydroxysteroid dehydrogenase (AKR1C3) by baccharin, a component of Brazilian propolis” (J Nat Prod, 2012).
Values belong to the molecule of their own block, whether it stands above or below them. Active and inactive are the calls of the source. The rule behind the calls is not given here.

Legend:
[1] = molecular target: T1, Aldo-keto reductase family 1 member C3 (Homo sapiens, UniProt P42330); experiment: Inhibition of human recombinant AKR1C3 expressed in Escherichia coli JM109 cells using S-tetralol as substrate at 100 uM by fluorometry
T1 sequence (P42330 whole entry): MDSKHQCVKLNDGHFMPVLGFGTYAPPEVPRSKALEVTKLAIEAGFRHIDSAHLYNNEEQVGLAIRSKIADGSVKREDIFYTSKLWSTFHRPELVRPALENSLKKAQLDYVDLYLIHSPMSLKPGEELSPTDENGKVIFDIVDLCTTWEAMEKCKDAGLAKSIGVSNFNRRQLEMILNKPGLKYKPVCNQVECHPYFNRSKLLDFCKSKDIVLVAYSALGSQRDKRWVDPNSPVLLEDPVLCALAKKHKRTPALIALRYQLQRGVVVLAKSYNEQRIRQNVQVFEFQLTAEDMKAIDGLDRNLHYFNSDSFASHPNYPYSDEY

PC-3 [2] = experiment: Growth inhibition of human PC3 cells overexpressing AKR1C3 at 50 uM after 72 hrs by MTT assay relative to untreated control; type: functional; conditions: PC-3, 72 h, read-out: GI
PC-3 [3] = experiment: Growth inhibition of human PC3 cells at 50 uM after 72 hrs by MTT assay relative to untreated control; type: functional; conditions: PC-3, 72 h, read-out: GI
[4] = molecular target: T2, Aldo-keto reductase family 1 member C1 (Homo sapiens, UniProt Q04828); experiment: Inhibition of AKR1C1-mediated progesterone reduction in human A549 cells at 0.2 to 5 uM incubated for 2 hrs prior to substrate addition measured after 6 hrs by LC/MS analysis; type: cell-based
T2 sequence (Q04828 whole entry): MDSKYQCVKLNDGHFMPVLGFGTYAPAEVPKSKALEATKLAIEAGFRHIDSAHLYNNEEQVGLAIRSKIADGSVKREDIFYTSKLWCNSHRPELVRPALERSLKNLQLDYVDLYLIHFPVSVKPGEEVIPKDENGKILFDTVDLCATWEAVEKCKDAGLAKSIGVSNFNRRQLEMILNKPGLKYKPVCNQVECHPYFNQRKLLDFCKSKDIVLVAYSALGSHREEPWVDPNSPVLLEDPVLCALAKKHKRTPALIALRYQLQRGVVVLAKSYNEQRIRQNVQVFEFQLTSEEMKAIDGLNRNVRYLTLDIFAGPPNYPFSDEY
Method in brief: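 A549 cells were grown in DMEM with 10% FBS at 37 °C under 5% CO2. They were pretreated 2 h with inhibitor in serum-free medium, then given 30 μM progesterone for 6 h. Medium steroids were extracted twice with ethyl acetate. Progesterone and 20α-hydroxyprogesterone were quantified by LC/MS (chiral column, total-ion monitoring). Percent inhibition of reduction is the mean of two independent experiments.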

[5] = molecular target: T1, Aldo-keto reductase family 1 member C3; experiment: Inhibition of human recombinant AKR1C3 expressed in Escherichia coli JM109 cells using S-tetralol as substrate by fluorometry
[6] = molecular target: T1, Aldo-keto reductase family 1 member C3; experiment: Noncompetitive inhibition of human recombinant AKR1C3 expressed in Escherichia coli JM109 cells using S-tetralol as substrate by fluorometry in presence of NADP+
[7] = molecular target: T1, Aldo-keto reductase family 1 member C3; experiment: Competitive inhibition of human recombinant AKR1C3 expressed in Escherichia coli JM109 cells using S-tetralol as substrate by fluorometry
Method in brief: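 Recombinant enzymes (wild-type or mutant) were expressed in E. coli JM109 and purified to homogeneity. Activity was NADP+-linked S-tetralol oxidation at 25 °C in 0.1 M potassium phosphate, pH 7.4, with saturating 0.25 mM NADP+ and five S-tetralol levels (0.33−2 mM). NADPH fluorescence was read at ex 340/em 455 nm. Ki is the mean ± SD of at least three determinations.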

[8] = molecular target: T1, Aldo-keto reductase family 1 member C3; experiment: Inhibition of human AKR1C3 using S-(+)-1,2,3,4-tetrahydro-1-naphthol as substrate
Method in brief: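 Recombinant human AKR1C3, purified to homogeneity. NADP+-linked S-tetralol oxidation at 25 °C in 0.1 M potassium phosphate pH 7.4 with 0.25 mM NADP+ and 1 mM S-tetralol. Rate followed by NADPH fluorescence (excitation 340 nm, emission 455 nm). IC50 given as mean ± SD of at least three determinations.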

[9] = molecular target: Aldo-keto reductase family 1 member C2 (Homo sapiens, UniProt P52895); experiment: Inhibition of human recombinant AKR1C2 expressed in Escherichia coli using S-tetralol as substrate by fluorometry
Chain of Aldo-keto reductase family 1 member C2 (P52895 whole entry): as the sequence (Q04828 whole entry) above, with T38V, R47H, L54V, C87S, V151M, R170H, Q172L counted along it

[10] = molecular target: T2, Aldo-keto reductase family 1 member C1; experiment: Inhibition of human recombinant GST-tagged AKR1C1 expressed in Escherichia coli using S-tetralol as substrate by fluorometry
Method in brief: (§1)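 Purified recombinant enzyme was assayed at 25 °C in 0.1 M potassium phosphate, pH 7.4, with 0.25 mM NADP+ and S-tetralol (0.1 mM for AKR1C1, 1 mM for AKR1C4). The rate of NADPH fluorescence increase was read at ex 340/em 455 nm. IC50 is the mean ± SD of at least three determinations.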

[11] = molecular target: Aldo-keto reductase family 1 member C4 (Homo sapiens, UniProt P17516); experiment: Inhibition of human recombinant GST-tagged AKR1C4 expressed in Escherichia coli using S-tetralol as substrate by fluorometry; method in brief: as §1
Chain of Aldo-keto reductase family 1 member C4 (P17516 whole entry): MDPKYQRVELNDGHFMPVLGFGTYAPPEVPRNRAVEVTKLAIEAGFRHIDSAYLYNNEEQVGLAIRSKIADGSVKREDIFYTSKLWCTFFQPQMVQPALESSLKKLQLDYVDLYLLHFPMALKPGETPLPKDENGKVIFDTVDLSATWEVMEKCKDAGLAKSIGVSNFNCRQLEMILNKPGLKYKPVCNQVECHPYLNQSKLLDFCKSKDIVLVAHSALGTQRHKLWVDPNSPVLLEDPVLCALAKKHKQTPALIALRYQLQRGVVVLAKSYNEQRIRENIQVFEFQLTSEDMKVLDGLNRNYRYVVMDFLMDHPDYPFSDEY

- inhibition [4]: Active
SMILES: O=C(O)c1cc(-c2ccccc2)cc(Br)c1O

- Ki [8]: 0.008 µM
SMILES: Cc1c(Cl)cccc1Nc1ccccc1C(=O)O [TOLFENAMIC ACID]

- IC50 [9]: 75 µM
- IC50 [10]: 130 µM
- IC50 [11]: 54 µM
SMILES: COc1ccc2c(c1)c(CC(=O)O)c(C)n2C(=O)c1ccc(Cl)cc1 [INDOMETHACIN]

The remaining lines, values behind:

SMILES: O=C(O)/C=C/c1ccc(O)c(O)c1
- inhibition [1]: 36%

SMILES: CC(C)=CCc1cc(/C=C/C(=O)O)ccc1OC(=O)CCc1ccccc1 [BACCHARIN]
- inhibition of growth at 50 µM (PC-3 [2]): 43%
- inhibition of growth at 50 µM (PC-3 [3]): 35%

SMILES: CC(C)=CCc1cc(/C=C/C(=O)O)cc(CC=C(C)C)c1O [ARTEPILLIN]
- IC50 [5]: 1 µM
- Ki [6]: 0.68 µM
- Ki [7]: 0.68 µM

SMILES: O=C(/C=C/c1ccc(O)c(O)c1)OCCc1ccccc1 [CAFFEIC ACID PHENETHYL ESTER]
- IC50 [9]: 6 µM
- IC50 [5]: 1.7 µM
- IC50 [10]: 13 µM
- IC50 [11]: 2.3 µM

SMILES: O=C(O)/C=C/c1ccc(O)cc1
- inhibition [1]: 22%
